According to ChEMBL document CHEMBL1142981, “Identification and synthesis of a novel selective partial PPARdelta agonist with full efficacy on lipid metabolism in vitro and in vivo” (J Med Chem, 2007):

Columns and labels:
[1] = target: T1, Peroxisome proliferator-activated receptor delta (Mus musculus) (UniProt P35396); test: (§1) Agonist activity at mouse PPAR delta expressed in HEK293 cells by PPAR-GAL4 transactivation assay; assay type: functional, cell-based
T1 sequence (whole entry): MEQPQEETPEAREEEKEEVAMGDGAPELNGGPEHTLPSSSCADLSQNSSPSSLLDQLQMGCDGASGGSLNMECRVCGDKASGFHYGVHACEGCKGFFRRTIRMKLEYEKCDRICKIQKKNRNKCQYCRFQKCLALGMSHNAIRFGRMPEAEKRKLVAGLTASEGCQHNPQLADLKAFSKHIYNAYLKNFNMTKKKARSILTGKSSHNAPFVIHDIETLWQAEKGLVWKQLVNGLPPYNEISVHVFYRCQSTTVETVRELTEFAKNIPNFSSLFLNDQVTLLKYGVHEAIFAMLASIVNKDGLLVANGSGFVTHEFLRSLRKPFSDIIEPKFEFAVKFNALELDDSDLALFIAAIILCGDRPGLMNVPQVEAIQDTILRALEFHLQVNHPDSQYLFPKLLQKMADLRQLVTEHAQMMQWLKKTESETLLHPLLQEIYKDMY

[2] = target: T2, Peroxisome proliferator-activated receptor delta (Mus musculus, UniProt P35396); test: as §1; assay type: functional, cell-based
T2 sequence (P35396 whole entry): T1 sequence (whole entry)

[3] = system: Mus musculus; test: Increase in total cholesterol level in human ApoB100/CETP transgenic mouse at 20 mg/kg, po after 6 weeks relative to control; assay type: functional
[4] = Volume of distribution in Sprague-Dawley rat at 1.06 mg/kg, iv; assay type: ADME, organism-based; design: dose 1.06 mg/kg, route intravenous; conditions: in vivo, read-out: Vss
Procedure, shortened: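 Male SD rats received a single p.o. or i.v. dose (n = 8 per route) in 5% ethanol, 10% HPCD and phosphate buffer, pH 7.5-8.0. At 5, 15, 30, 60, 90, 120, 240 and 360 min one rat was sacrificed per time point. EDTA plasma was assayed by high turbulence LC-MS/MS. Cmax and bioavailability were taken from oral dosing; volume of distribution is at steady state.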

Structure (SMILES): O=C(O)COc1ccc(SCC=C(c2ccc(Br)cc2)c2ccc(Br)cc2)cc1Cl
- Activity [1]: 167%
- EC50 [2]: 300 nM
- Activity [3]: 2%
- Vd [4]: 0.3 L/kg
